Reference: ChEMBL document CHEMBL1142708, “Synthesis, characterization, and comparative in vitro cytotoxicity studies of platinum(II), palladium(II), and gold(III) methylsarcosinedithiocarbamate complexes” (J Med Chem, 2005)

system: HL-60; experiment: Concentration of the compound required to inhibit cell growth by 50% towards human HL60 tumor cell lines by the trypan blue dye exclusion test after 72 h; format: functional, cell-based
Method in brief: (§1)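 Cells were seeded in IMDM with 10% heat-inactivated FCS, penicillin/streptomycin and L-glutamine at 37 °C under 5% CO2, at 5.0 × 10^4 cells·mL-1 for HeLa and 2.0 × 10^5 cells·mL-1 for HL60. Compounds were taken from DMSO stocks into IMDM (final DMSO 0.1%). After 72 h, cells were stained for 2 min with 0.25% trypan blue plus 5% FCS, and viable cells were counted by phase-contrast microscopy. IC50 was taken as 50% growth inhibition versus control.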

Substance	IC50
CISPLATIN	1.7 µM
[Pt(MSDTM)Br2]	> 15 µM
[Au(MSDT)Cl2]	0.9 µM
[Pt(MSDT)Br]n	> 15 µM
[Pt(MSDT)Cl]n	> 15 µM
[Pd(MSDT)Br]n	3.7 µM
[Au(MSDT)Br2]	0.8 µM
[Pd(MSDT)Cl]n	3.8 µM
[Pd(MSDTM)Br2]	> 15 µM

system: HeLa; experiment: Concentration of the compound required to inhibit cell growth by 50% towards human HeLa tumor cell lines by the trypan blue dye exclusion test after 72 h; format: functional, cell-based; method in brief: as §1

Substance	IC50
CISPLATIN	1.2 µM
[Pt(MSDTM)Br2]	> 15 µM
[Au(MSDT)Cl2]	1.7 µM
[Pt(MSDT)Br]n	> 15 µM
[Pt(MSDT)Cl]n	> 15 µM
[Pd(MSDT)Br]n	5 µM
[Au(MSDT)Br2]	1.8 µM
[Pd(MSDT)Cl]n	6 µM
[Pd(MSDTM)Br2]	> 15 µM
